Published values collected from several papers.
Each line is one published result; the experiments were not run side by side.
Target: Rho-associated protein kinase 2 (ROCK2, Homo sapiens, UniProt O75116)

SMILES | assay | conditions | measurement | result
CCOc1cc(-c2nncn2C)ccc1Nc1ncc2cc(C)nc(NCC(C)(C)C)c2n1 | enzyme activity, inhibitor, FRET | 1 µM | inhibition | < 15%
O=C1NC(c2ccccn2)Sc2ccccc21 (centres unmarked) | cell-free assay, competition with immobilised ligand | 1 µM | remaining binding | 67%
CC(C)(O)[C@H]1CC[C@H](Nc2ccc3ncc(-c4cccc(C(F)(F)F)c4)n3n2)CC1 | enzyme activity, inhibitor | 1 µM | remaining activity | 92.8%
COc1cc(Nc2cnc(C#N)c(O[C@H](C)CN(C)C)n2)ncc1-c1cnn(C)c1 | enzyme activity, inhibitor, radiometric | 1 µM | remaining activity | 92%
C=CC(=O)Nc1cc(Nc2nccc(Nc3cc(Cl)c(F)cc3C(C)(C)O)n2)c(OC)cc1N1CC[C@@H](N(C)C)C1 | enzyme activity, inhibitor | 1 µM | inhibition | 15%
O=C1Nc2ccc(Cl)cc2C1=Cc1cc(Cl)c(O)c(Cl)c1 | cell-free assay | 0.5 µM | remaining signal | 90.6%
CNCc1ccc(-c2cc(-c3nc(-c4ccc(S(=O)(=O)C(C)C)cc4)cnc3N)on2)cc1 | enzyme activity, inhibitor | 0.4 µM | inhibition | 0%
CS(=O)(=O)CCNCc1ccc(-c2ccc3ncnc(Nc4ccc(OCc5cccc(F)c5)c(Cl)c4)c3c2)o1 | cell-free assay | 0.5 µM | remaining signal | 92.7%
Cc1ccc(C(=O)Nc2ccc(CN3CCN(C)CC3)c(C(F)(F)F)c2)cc1C#Cc1cnc2cccnn12 | enzyme activity, inhibitor | 23.5 nM | remaining activity | 89%
Fc1cccc(-n2cnc3c(NCc4nc5c(F)c(F)ccc5[nH]4)nc(N4CCOCC4)nc32)c1 | binding, competition with immobilised ligand | 10 µM | binding vs control | 54%
FC(F)(F)c1ccc2c(c1)nc(-c1cccnc1)n2C1CC1 | cell-free assay, competition with immobilised ligand | 1 µM | remaining binding | 100%
Cn1cnc(Br)c1C1=CN(c2ncnc3[nH]cnc23)CCS1 | enzyme activity, inhibitor, radiometric | 50 nM | inhibition | 18.6%
CN(C)CC#Cc1ccc(OCCCc2sc(N3CCc4cccc(C(=O)Nc5nc6ccccc6s5)c4C3)nc2C(=O)O)c(F)c1 | cell-free assay, competition with immobilised ligand | 1 µM | remaining binding | 100%
COc1cc2ncnc(Nc3ccc(Oc4ccccc4)c(C)c3C)c2cc1OC | enzyme activity, inhibitor | 1 µM | inhibition | 8%
CC(C)(C)c1nc(-c2cccc(NS(=O)(=O)c3c(F)cccc3F)c2F)c(-c2ccnc(N)n2)s1 | enzyme activity, inhibitor, radiometric | 1 µM | remaining activity | 103%
CO[C@@H](C)c1c(Nc2ccc([C@@H](N(C)C(=O)C3CCS(=O)(=O)CC3)C(F)(F)F)cc2)cnc2cc(Cl)nn12 | cell-free assay, competition with immobilised ligand | 1 µM | remaining binding | 100%
CCCOc1ccc(OC)c(F)c1C(=O)c1ccc(C(=O)N[C@@H]2CNC[C@H]2NC(=O)c2ccc3[nH]ncc3c2)cc1 | enzyme activity, inhibitor | 0.5 µM | remaining activity | 6%
Cc1ccc(Nc2nccc(N(C)c3ccc4c(C)n(C)nc4c3)n2)cc1S(N)(=O)=O | enzyme activity, inhibitor | 0.3 µM | inhibition | -15%

SMILES | assay | conditions | measurement | result
Nc1nc(NC2CCCCC2)sc1C(=O)c1ccccc1 | enzyme activity, inhibitor | 10 µM | remaining activity | 97%
O=S(=O)(NCCNC/C=C/c1ccc(Br)cc1)c1cccc2cnccc12 | cell-free assay | 0.5 µM | remaining signal | 15.4%
CS(=O)(=O)Nc1cccc(-c2csc(NC(=O)CSc3nc4nccnc4c(=O)n3CCc3ccccc3)n2)c1 | enzyme activity, inhibitor | 10 µM | inhibition | 5%
Cn1cncc1C1=CN(c2ncnc3[nH]cnc23)CCS1 | enzyme activity, inhibitor, radiometric | 2 µM | inhibition | 93.3%
CNC(=O)c1cc(Oc2ccc(NC(=O)Nc3ccc(Cl)c(C(F)(F)F)c3)cc2)ccn1 | enzyme activity, inhibitor | 0.3 µM | inhibition | -11%
Cc1ccc(NC(=O)c2ccc(C)c(C(F)(F)F)c2)cc1C#Cc1nn(C2CCC(O)CC2)c2ncnc(N)c12 (centres unmarked) | cell-free assay | 10 µM | remaining signal | 56%
C[C@@H](N)[C@H]1CC[C@H](C(=O)Nc2ccncc2)CC1 | cell-free assay | 0.5 µM | remaining signal | 26.3%
CN([C@@H]1CCc2c(CC(=O)O)c3ccccc3n2C1)S(=O)(=O)c1ccc(F)cc1 | cell-free assay, competition with immobilised ligand | 1 µM | remaining binding | 100%
CCN(CC)c1ccc(C2=NNC(=O)CC2C)cc1[N+](=O)[O-] (centres unmarked) | enzyme activity, inhibitor | 10 µM | remaining activity | 99%
Nc1ncnc2occ(-c3ccc(NC(=O)Nc4cc(C(F)(F)F)ccc4F)cc3)c12 | cell-free assay, inhibitor | 20 µM | remaining signal | 0%
Cc1ccc(-n2nc(C(C)(C)C)cc2NC(=O)Nc2ccc(OCCN3CCOCC3)c3ccccc23)cc1 | enzyme activity, inhibitor | 10 µM | inhibition | -3%
COc1cccc(CNC(=O)c2nc3scc(COCc4ccc(C(=O)O)cc4)c3c(=O)[nH]2)c1 | cell-free assay, competition with immobilised ligand | 1 µM | remaining binding | 69.1%
Cc1sc(C(=O)NC2COC2)cc1-n1cc(NC(=O)Nc2c(F)cccc2Cl)cn1 | enzyme activity, inhibitor | 10 µM | remaining activity | 93.6%
Cc1c(NC(=O)c2cc(C(N)=O)nc3cc(F)ccc23)c(C(F)(F)F)nn1Cc1ccc(C(C)(C)C)cc1 | cell-free assay, competition with immobilised ligand | 1 µM | remaining binding | 100%
CC/C(=N\NC(=O)NCc1cccc(O)c1)c1ccc(O)c(C)c1O | enzyme activity, inhibitor | 0.1 µM | inhibition | 82.6%
CCS(=O)(=O)c1cc2cc(C[C@@](O)(CC(C)(C)c3ccc(F)cc3C(N)=O)C(F)(F)F)[nH]c2cn1 | cell-free assay, competition with immobilised ligand | 1 µM | remaining binding | 76%
FC(F)c1nc2ccccc2n1-c1nc(N2CCOCC2)nc(N2CCOCC2)n1 | enzyme activity, inhibitor | 10 µM | remaining activity | 85%
